Inconclusive results are not listed.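 The calls were made as follows, unless noted: active = cell viability at or below a set limit in both duplicate runs, the limit being the all-compound median minus 4 SD (cut at about 23% in these data, passing the limit was not always enough); inconclusive = no clear call, values can overlap the other calls; inactive = the rest.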
Columns and labels:
[1] = OD615 S. cerevisiae growth inhibition, permissive medium, pilot counter-assay, permissive growth control for S. cerevisiae lifespan shortening project (AID 705;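 active = growth inhibition above 25% in both replicates, a cutoff set 3 SD above the mean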); conditions: OD615, 24 h, at 10 µM, hits give high values
In short: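 System: S. cerevisiae with engineered DeaD lifespan system. Medium: SC raffinose/galactose permissive medium. Doses: single compound dose of 10 µM, 0.25% DMSO final. Schedule: 24 h exposure, 30 °C. Measured by: OD615 turbidity read. Read-out: growth inhibition.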

[2] = Restrictive medium S. cerevisiae growth inhibition, OD615, pilot screen of yeast lifespan reduction project, restrictive growth control (AID 706;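 active = growth inhibition above a set limit, 3 SD over mean compound inhibition, in both replicates, cut at about 43% in these data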;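 also: modified DeaD lifespan yeast strain shifted to restrictive glucose medium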); conditions: OD615, 48 h, at 10 µM, hits give high values
In short: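 Assay system – genetically modified Saccharomyces cerevisiae, DeaD replicative lifespan assay strain · Medium – CSMM-D glucose medium · Doses – 10 µM compound, 0.25% DMSO · Times – 4 h pre-incubation, 48 h exposure at 30 °C · Signal – optical density at 615 nm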

[3] = viability gain of MRP-1-high H69AR cells under doxorubicin, pilot screen, MRP-1 activator project, CellTiter-Glo, duplicate (AID 807;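 active = viability increase at or above a cutoff of the median across tested compounds plus 3 SD, cut at about 8.5% in these data, passing the limit was not always enough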;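 also: compound pretreatment 18-22 h then 72 h combined with doxorubicin; 0% = doxorubicin alone and 100% = vehicle without doxorubicin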); conditions: H69AR viability with doxorubicin, CellTiter-Glo luminescence; at 10 µM; hits give high values
[4] = growth suppression of beta-catenin knockout HCT116, pilot screen, human colon tumor cells (AID 823); conditions: CellTiter-Glo, 60 h, at 10 µM, hits give low values;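 also: 0% = wells killed by 20 µM Hyamine and 100% = untreated DMSO cell wells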
[5] = growth suppression of PTEN-deleted HCT116, pilot screen, cell-based, HCT116 clonal line, CellTiter-Glo (AID 824;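 active = viability at or below 27.92% in each of two runs, the all-compound median minus 4 SD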;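 also: 0% = 20 µM Hyamine control and 100% = vehicle cell control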); conditions: 60 h, at 10 µM, hits give low values
[6] = inhibitors of the yeast RAM network, pilot screen, dse1pr::URA3 reporter, 5-FOA selection (AID 869;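 active = inhibition over a set limit, the all-compound mean plus 3 SD, in both replicate runs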;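 also: 0% = DMSO wells with no growth and 100% = 10 µM 1-NA-PP1 with full growth; RAM network block rescues cells from 5-FOA so hits raise OD615 growth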); conditions: S. cerevisiae dse1pr::URA3 5-FOA growth, OD615, 2 d; at 10 µM; hits give high values; strain carries analog-sensitive mutant Cbk1 kinase
[7] = RAM signaling pathway blockade in yeast – S. cerevisiae, Pdr1DBD-CYC8 efflux-inhibited sensitized strain, primary screen (AID 1298;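 active = RAM network inhibition above 8.4% in each of two replicates, 3 SD over the compound average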;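 also: 0% = DMSO untreated cells without growth and 100% = 10 µM 1-NA-PP1 full growth; higher means more yeast growth rescued from 5-FOA killing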); conditions: S. cerevisiae cbk1-as DSE1-URA3 strain, 5-FOA growth OD615, 2 d; at 50 µM; hits give high values

O=C(C1Cc2ccccc2O1)N1CCCCC1 (stereo not drawn)
inactive: growth inhibition [1] -0.465% | growth inhibition [2] 2.46% | viability increase [3] -1.5% | viability [4] 103% | viability [5] 101% | inhibition [6] 0.17% | RAM network inhibition [7] 4.37%

Cn1c(Cn2c(=O)sc3ccccc32)nnc1SCC(=O)Nc1ccccc1F
inactive: growth inhibition [1] -5.34% | growth inhibition [2] -10% | viability increase [3] -1.11% | viability [4] 104% | viability [5] 99.4% | inhibition [6] 1.62% | RAM network inhibition [7] 9.24%

CCOC(=O)N1CCC(NC(=O)CSCc2nc(-c3sccc3C)oc2C)CC1
inactive: growth inhibition [1] -9.01% | growth inhibition [2] -10.5% | viability increase [3] -1.24% | viability [4] 90% | viability [5] 83.5% | inhibition [6] 1.34% | RAM network inhibition [7] 6.2%

CCOc1ccc2[nH]cc(S(=O)(=O)c3ccc(F)cc3)c(=O)c2c1
inactive: growth inhibition [1] -4.64% | growth inhibition [2] -19.8% | viability increase [3] -0.98% | viability [4] 78.7% | viability [5] 87.2% | inhibition [6] 0.455% | RAM network inhibition [7] 2.36%

CCOC(=O)c1cc2c(=O)n3cccc(C)c3nc2n(CCCOC)c1=NC(=O)c1cccnc1
inactive: growth inhibition [1] -11.3% | growth inhibition [2] -9.9% | viability increase [3] -4.94% | viability [4] 92.5% | viability [5] 92.2% | inhibition [6] 0.515% | RAM network inhibition [7] 6.01%

Cc1ccnc(SCCn2c(N3CCCCC3)nc3c2c(=O)[nH]c(=O)n3C)n1
inactive: growth inhibition [1] -8.7% | growth inhibition [2] -5.05% | viability increase [3] 0.17% | viability [4] 101% | viability [5] 107% | inhibition [6] 1.52% | RAM network inhibition [7] 2.14%

O=C1CC(c2nc3ccccc3[nH]2)CN1Cc1ccccc1 (stereo not drawn)
inactive: growth inhibition [1] -0.355% | growth inhibition [2] -0.09% | viability increase [3] -1.02% | viability [4] 101% | viability [5] 95% | inhibition [6] 1.07% | RAM network inhibition [7] 0.96%

CCOCCCNC(=O)C(NC(=O)C1CCC(=O)N1)c1ccc(C)cc1 (stereo not drawn)
inactive: growth inhibition [1] -2.92% | growth inhibition [2] -1.24% | viability increase [3] -0.58% | viability [4] 109% | viability [5] 98.8% | inhibition [6] 1.03% | RAM network inhibition [7] 5.24%

CC1(C)CC(=O)c2sc(NC(=O)C3CC3)nc2C1
inactive: growth inhibition [1] -1.12% | growth inhibition [2] -10.6% | viability increase [3] 1.37% | viability [4] 104% | viability [5] 106% | inhibition [6] 1.47% | RAM network inhibition [7] 1.56%

c1coc(Cn2c(SCc3nc4ccccc4[nH]3)nnc2-c2cccs2)c1
inactive: growth inhibition [1] 0.98% | growth inhibition [2] 21.3% | viability increase [3] -1.17% | viability [4] 93% | viability [5] 89.8% | inhibition [6] 3.64% | RAM network inhibition [7] 1.24%

COc1ccccc1C(=O)n1nc(C)cc1C
inactive: growth inhibition [1] -3.16% | growth inhibition [2] -0.83% | viability increase [3] 0.58% | viability [4] 92% | viability [5] 95.8% | inhibition [6] -0.645% | RAM network inhibition [7] 3.78%

Cc1cccn2c(=O)c(C=NCc3ccco3)c(Nc3ccc(Cl)cc3)nc12
inactive: growth inhibition [1] -14.3% | growth inhibition [2] -2.91% | viability increase [3] -6.81% | viability [4] 79.7% | viability [5] 76.1% | inhibition [6] 1.09% | RAM network inhibition [7] 1.21%

C=CCSC1=N/C(=C\c2ccc3c(c2)OCO3)C(=O)S1
inactive: growth inhibition [1] -6.71% | growth inhibition [2] -9.09% | viability increase [3] -5.28% | viability [4] 103% | viability [5] 96.7% | inhibition [6] 4.59% | RAM network inhibition [7] 7.07%

O=C(NCc1nc2ccccc2[nH]1)c1cccs1
inactive: growth inhibition [1] -13.9% | growth inhibition [2] -1.7% | viability increase [3] 0.55% | viability [4] 105% | viability [5] 103% | inhibition [6] 2.04% | RAM network inhibition [7] 5.75%

COc1ccc(Cl)cc1S(=O)(=O)N1CCN=C1C
inactive: growth inhibition [1] 1.52% | growth inhibition [2] -3.21% | viability increase [3] -2.75% | viability [4] 90.8% | viability [5] 90% | inhibition [6] 0.03% | RAM network inhibition [7] 7.99%

Cc1ccc(CC(CC(=O)O)C(=O)NC2CCCCC2)cc1 (stereo not drawn)
inactive: growth inhibition [1] -8.33% | growth inhibition [2] -0.295% | viability increase [3] -0.76% | viability [4] 101% | viability [5] 99.2% | inhibition [6] 2.5% | RAM network inhibition [7] 3.83%

C=CCn1c(SCC(=O)NCc2ccco2)nc2sc3c(c2c1=O)CCC3
inactive: growth inhibition [1] -1.65% | growth inhibition [2] 0.995% | viability increase [3] -4.9% | viability [4] 98.6% | viability [5] 92.6% | inhibition [6] 2.48% | RAM network inhibition [7] 1.5%

CCC(=O)c1ccc(N2CCN(C(=O)COc3ccc(F)cc3)CC2)c(F)c1
inactive: growth inhibition [1] -5.39% | growth inhibition [2] -3.45% | viability increase [3] -2.21% | viability [4] 73.7% | viability [5] 82.5% | inhibition [6] 1.71% | RAM network inhibition [7] 5.92%

O=C(NCc1cccnc1)c1nnc(Cc2ccc(F)cc2)o1
inactive: growth inhibition [1] 7.17% | growth inhibition [2] 2.65% | viability increase [3] 2.16% | viability [4] 98.4% | viability [5] 103% | inhibition [6] 0.03% | RAM network inhibition [7] 3.62%

COc1ccccc1NC(=O)CSc1nc(O)cc(=O)n1-c1ccccc1OC
inactive: growth inhibition [1] -0.915% | growth inhibition [2] -0.015% | viability increase [3] 0.76% | viability [4] 100% | viability [5] 100% | inhibition [6] 0.485% | RAM network inhibition [7] 3.1%

c1cnn(-c2nc(N3CCOCC3)nc(N3CCOCC3)n2)c1
inactive: growth inhibition [1] 0.06% | growth inhibition [2] 7.23% | viability increase [3] -5.18% | viability [4] 67.1% | viability [5] 72.9% | inhibition [6] 1.96% | RAM network inhibition [7] -2.04%

COc1ccc(C2CCCN2C(=O)Nc2ccc(F)cc2)cc1OC (stereo not drawn)
inactive: growth inhibition [1] -6.66% | growth inhibition [2] -5.24% | viability increase [3] 1.33% | viability [4] 98.8% | viability [5] 88.2% | inhibition [6] 2.6% | RAM network inhibition [7] 3.45%

O=C(CSc1ccc2nnc(-c3ccccn3)n2n1)NCc1ccc2c(c1)OCO2
inactive: growth inhibition [1] -0.545% | growth inhibition [2] 21.4% | viability increase [3] -3.68% | viability [4] 91.6% | viability [5] 91.7% | inhibition [6] 2.51% | RAM network inhibition [7] 1.66%

Cn1c(C(=O)N2CCN(C(=O)c3ccco3)CC2)cc2c(=O)n(C)c3ccccc3c21
inactive: growth inhibition [1] -3.88% | growth inhibition [2] 5.88% | viability increase [3] -4.21% | viability [4] 92.9% | viability [5] 87% | inhibition [6] 0.83% | RAM network inhibition [7] 2.87%
